ChEMBL document CHEMBL1806443, “Novel imidazo[4,5-b]pyridine and triaza-benzo[c]fluorene derivatives: synthesis, antiproliferative activity and DNA binding studies” (Eur J Med Chem, 2011)
The source made the active and inactive calls. No cut-off for these calls is given here.

Legend:
SW-620 [1] = experiment: Cell cycle arrest in human SW620 cells assessed as accumulation at G1 phase at 5 uM after 48 hrs by propidium iodide staining based flow cytometeric analysis (reference value: 52.7 +/- 0.9%); format: functional
MIA PaCa-2 [2] = experiment: Cell cycle arrest in human MIAPaCa2 cells assessed as accumulation at subG1 phase at 1 uM after 48 hrs by propidium iodide staining based flow cytometeric analysis (reference value: 46.8 +/- 0.7%); format: functional
HeLa = experiment: Cytostatic activity against human HeLa cells at 1 to 10 uM after 72 hrs by MTT assay; format: functional, cell-based
Method in brief: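 Monolayers in DMEM with 10% FBS, 2 mM L-glutamine, penicillin and streptomycin (37 °C, 5% CO2) were seeded at 3000–6000 cells/well on day 0. Five 10-fold dilutions (0.01–100 µM) were added, followed by 72-h incubation and MTT read-out. Absorbances were converted to percentage growth by the NIH formulae. Each point was run in quadruplicate in three experiments; ANOVA with Tukey test.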

SW-620 [3] = experiment: Cell cycle arrest in human SW620 cells assessed as accumulation at subG1 phase at 10 uM after 24 hrs by propidium iodide staining based flow cytometeric analysis (reference value: 18 +/- 1%); format: functional
Method in brief: (§1)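 Cells seeded at 3 × 10^4 per well and treated 24 h later with 1, 5 or 10 µM for 24 and 48 h. Adherent and floating cells were pooled, washed in PBS and fixed in 70% ethanol. They were then stained with propidium iodide 10 µg/mL plus RNase A 0.2 µg/mL. Flow cytometry counted 10000 events; each point was run in triplicate; significance was taken at p < 0.05.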

MIA PaCa-2 [4] = experiment: Antiproliferative activity against human MIAPaCa2 cells after 72 hrs by MTT assay; format: functional, cell-based; settings: Homo sapiens, MIA PaCa-2, 72 h
Method in brief: (§2)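 Monolayer cells in DMEM with 10% FBS, 2 mM L-glutamine, penicillin and streptomycin at 37 °C, 5% CO2. Seeded at 3000-6000 cells/well by doubling time on day 0. Five 10-fold dilutions (0.01–100 µM) were added and incubated 72 h. MTT read-out, converted to percentage growth. IC50 by linear regression between bracketing concentrations. Quadruplicate points, three independent experiments, ANOVA/Tukey p<0.05.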

SW-620 [5] = experiment: Cell cycle arrest in human SW620 cells assessed as accumulation at subG1 phase at 10 uM after 48 hrs by propidium iodide staining based flow cytometeric analysis (reference value: 29.1 +/- 1.1%); format: functional; method in brief: as §1
SW-620 [6] = experiment: Cell cycle arrest in human SW620 cells assessed as accumulation at S phase at 10 uM after 24 hrs by propidium iodide staining based flow cytometeric analysis (reference value: 48.4 +/- 1.4%); format: functional
MCF7 = experiment: Antiproliferative activity against human MCF7 cells after 72 hrs by MTT assay; format: functional, cell-based; settings: Homo sapiens, MCF7, 72 h; method in brief: as §2
MIA PaCa-2 [7] = experiment: Cell cycle arrest in human MIAPaCa2 cells assessed as accumulation at G2/M phase at 1 uM after 48 hrs by propidium iodide staining based flow cytometeric analysis (reference value: 14.3 +/- 1.8%); format: functional

In the case of Cl.c1cnc2nc3ccc4ccc(C5=NCCN5)cc4n3c2c1, the Activity (SW-620 [1]) is reported as 90.9%, the Activity (MIA PaCa-2 [2]) is reported as 33.8% and the Activity (HeLa) is reported as “Active”. It also gave an Activity (SW-620 [3]) of 20.1%, an IC50 (MIA PaCa-2 [4]) of 0.74 µM and an Activity (SW-620 [5]) of 40.6%. The Activity (SW-620 [6]) was 47.3%, the IC50 (MCF7) was 6.54 µM and the Activity (MIA PaCa-2 [7]) was 23%.
